≈ marks a conversion by molar mass, not a printed value. Calls of active or inactive are those of the source. The rule behind the calls is not given here.
What was measured:
[1] = test system: Mycolicibacterium fortuitum; assay: Antimycobacterial activity against Mycobacterium fortuitum ATCC 6841 assessed as bacterial growth inhibition incubated for 72 hrs by resazurin dye based broth microdilution method; type: functional, organism-based
In short: (§1)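 Broth microdilution in Middlebrook 7H9 with 10% ADC-Tween-80 (0.2% glycerol, 0.05% Tween-80), inoculum ~10⁶ cfu/mL. Compounds came from 10 mg/mL DMSO stocks and were tested as two-fold serial dilutions at 37 °C, 7 days for M. tuberculosis H37Rv and 72 h for NTM. Growth was read visually with PrestoBlue resazurin dye; MIC was the lowest concentration preventing growth. Triplicate determinations, each in duplicate.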

[2] = test system: Staphylococcus aureus; assay: Antibacterial activity against methicillin/ceftriaxone/meropenem/gentamycin/linezolid-resistant Staphylococcus aureus NRS10119 clinical isolate assessed as bacterial growth inhibition incubated for 16 to 18 hrs by CLSI based antibiotic susceptibility testing method; type: functional; settings: time 16-18 hrs
In short: (§2)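 Broth microdilution in cation-adjusted Mueller-Hinton broth. Compounds were tested at […], with levofloxacin as reference and medium-only controls. Plates were incubated at 37 °C for 16-18 h. MIC was the lowest concentration with no visible growth; three independent determinations, each in duplicate.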

[3] = test system: Staphylococcus aureus; assay: Antibacterial activity against methicillin/ceftriaxone-resistant Staphylococcus aureus NRS10194 clinical isolate assessed as bacterial growth inhibition incubated for 16 to 18 hrs by CLSI based antibiotic susceptibility testing method; type: functional; settings: time 16-18 hrs; in short: as §2
[4] = test system: Staphylococcus aureus; assay: Antibacterial activity against methicillin/ceftriaxone/meropenem-resistant Staphylococcus aureus NRS10192 clinical isolate assessed as bacterial growth inhibition incubated for 16 to 18 hrs by CLSI based antibiotic susceptibility testing method; type: functional; settings: time 16-18 hrs; in short: as §2
[5] = test system: Staphylococcus aureus; assay: Antibacterial activity against methicillin/ceftriaxone/meropenem/gentamycin/linezolid-resistant Staphylococcus aureus NRS10100 clinical isolate assessed as bacterial growth inhibition incubated for 16 to 18 hrs by CLSI based antibiotic susceptibility testing method; type: functional; settings: time 16-18 hrs; in short: as §2
[6] = Selectivity index, ratio of CC50 for African green monkey Vero cells to MIC for Staphylococcus aureus ATCC 29213; type: toxicity, cell-based; settings: read-out: Selectivity Index
[7] = test system: Mycobacteroides chelonae; assay: Antimycobacterial activity against Mycobacteroides chelonae ATCC 35752 assessed as bacterial growth inhibition incubated for 72 hrs by resazurin dye based broth microdilution method; type: functional, organism-based; in short: as §1
[8] = test system: Mycobacteroides abscessus; assay: Antimycobacterial activity against Mycobacterium abscessus ATCC 19977 assessed as bacterial growth inhibition incubated for 72 hrs by resazurin dye based broth microdilution method; type: functional, organism-based; in short: as §1
[9] = test system: Staphylococcus aureus; assay: Antibacterial activity against Staphylococcus aureus ATCC 29213 assessed as bacterial growth inhibition incubated for 16 to 18 hrs by CLSI based antibiotic susceptibility testing method; type: functional; settings: time 16-18 hrs; in short: as §2
[10] = test system: Escherichia coli; assay: Antibacterial activity against Escherichia coli ATCC 25922 assessed as bacterial growth inhibition incubated for 16 to 18 hrs by CLSI based antibiotic susceptibility testing method; type: functional, organism-based; settings: time 16-18 hrs; in short: as §2
[11] = test system: Staphylococcus aureus; assay: Antibacterial activity against methicillin/ceftriaxone/meropenem-resistant Staphylococcus aureus NRS10198 clinical isolate assessed as bacterial growth inhibition incubated for 16 to 18 hrs by CLSI based antibiotic susceptibility testing method; type: functional; settings: time 16-18 hrs; in short: as §2
[12] = test system: Acinetobacter baumannii; assay: Antibacterial activity against Acinetobacter baumannii BAA 1605 assessed as bacterial growth inhibition incubated for 16 to 18 hrs by CLSI based antibiotic susceptibility testing method; type: functional, organism-based; settings: time 16-18 hrs; in short: as §2
[13] = test system: Staphylococcus aureus; assay: Antibacterial activity against methicillin/ceftriaxone/meropenem-resistant Staphylococcus aureus NRS10193 clinical isolate assessed as bacterial growth inhibition incubated for 16 to 18 hrs by CLSI based antibiotic susceptibility testing method; type: functional; settings: time 16-18 hrs; in short: as §2
[14] = test system: Staphylococcus aureus; assay: Antibacterial activity against methicillin/ceftriaxone/meropenem-resistant Staphylococcus aureus NRS10129 clinical isolate assessed as bacterial growth inhibition incubated for 16 to 18 hrs by CLSI based antibiotic susceptibility testing method; type: functional; settings: time 16-18 hrs; in short: as §2
[15] = test system: Staphylococcus aureus; assay: Antibacterial activity against methicillin/ceftriaxone/meropenem/gentamycin/vancomycin/teicoplanin-resistant Staphylococcus aureus VRS1 clinical isolate assessed as bacterial growth inhibition incubated for 16 to 18 hrs by CLSI based antibiotic susceptibility testing method; type: functional; settings: time 16-18 hrs; in short: as §2
[16] = test system: Mycobacterium tuberculosis; assay: Antimycobacterial activity against Mycobacterium tuberculosis H37Rv ATCC 27294 assessed as bacterial growth inhibition incubated for 7 days by resazurin dye based broth microdilution method; type: functional; settings: H37Rv ATCC 27294, 168 h, time 7 day; in short: as §1
[17] = test system: Staphylococcus aureus; assay: Antibacterial activity against methicillin/ceftriaxone/meropenem/vancomycin/teicoplanin-resistant Staphylococcus aureus VRS12 clinical isolate assessed as bacterial growth inhibition incubated for 16 to 18 hrs by CLSI based antibiotic susceptibility testing method; type: functional; settings: time 16-18 hrs; in short: as §2
[18] = test system: Staphylococcus aureus; assay: Antibacterial activity against methicillin/ceftriaxone/meropenem-resistant Staphylococcus aureus NRS10186 clinical isolate assessed as bacterial growth inhibition incubated for 16 to 18 hrs by CLSI based antibiotic susceptibility testing method; type: functional; settings: time 16-18 hrs; in short: as §2
[19] = test system: Staphylococcus aureus; assay: Antibacterial activity against methicillin/ceftriaxone/meropenem/vancomycin/teicoplanin-resistant Staphylococcus aureus VRS4 clinical isolate assessed as bacterial growth inhibition incubated for 16 to 18 hrs by CLSI based antibiotic susceptibility testing method; type: functional; settings: time 16-18 hrs; in short: as §2
[20] = test system: Pseudomonas aeruginosa; assay: Antibacterial activity against Pseudomonas aeruginosa ATCC 27853 assessed as bacterial growth inhibition incubated for 16 to 18 hrs by CLSI based antibiotic susceptibility testing method; type: functional, organism-based; settings: time 16-18 hrs; in short: as §2
[21] = test system: Staphylococcus aureus; assay: Antibacterial activity against methicillin/ceftriaxone/meropenem-resistant Staphylococcus aureus NRS10191 clinical isolate assessed as bacterial growth inhibition incubated for 16 to 18 hrs by CLSI based antibiotic susceptibility testing method; type: functional; settings: time 16-18 hrs; in short: as §2
[22] = test system: Klebsiella pneumoniae; assay: Antibacterial activity against Klebsiella pneumoniae BAA 1705 assessed as bacterial growth inhibition incubated for 16 to 18 hrs by CLSI based antibiotic susceptibility testing method; type: functional, organism-based; settings: time 16-18 hrs; in short: as §2
[23] = test system: Staphylococcus aureus; assay: Antibacterial activity against methicillin-sensitive Staphylococcus aureus ATCC 29213 clinical isolate assessed as bacterial growth inhibition incubated for 16 to 18 hrs by CLSI based antibiotic susceptibility testing method; type: functional; settings: time 16-18 hrs; in short: as §2
[24] = Cytotoxicity against African green monkey Vero cells by MTT assay; type: toxicity, cell-based; settings: chlorocebus sabaeus
In short: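 Vero cells were seeded at ~10³ per well at 37 °C, 5% CO2. After 24 h, compounds were added at 5-100 mg/L for 72 h. […] was added for 4 h, formazan was dissolved in DMSO and read at 540 nm. CC50 was taken as the lowest concentration reducing viability by 50%; doxorubicin was the positive control; triplicate.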

Row | Structure (SMILES) | growth inhibition (GI) [1] | MIC [2] [µg/mL] | MIC [3] [µg/mL] | MIC [4] [µg/mL] | MIC [5] [µg/mL] | selectivity ratio [6] | growth inhibition (GI) [7] | growth inhibition (GI) [8] | MIC [9] [µg/mL] | growth inhibition (GI) [10] | MIC [11] [µg/mL] | growth inhibition (GI) [12] | MIC [13] [µg/mL] | MIC [14] [µg/mL] | MIC [15] [µg/mL] | MIC [16] [µg/mL] | MIC [17] [µg/mL] | MIC [18] [µg/mL] | MIC [19] [µg/mL] | growth inhibition (GI) [20] | other results
1 | O=C1c2cccc3cccc(c23)C(=O)N1CCN1CCN(C(=S)Nc2ccccc2)CC1 | inactive | 4 (≈ 9 µM) | 4 (≈ 9 µM) | 2 (≈ 4.5 µM) | 4 (≈ 9 µM) | > 50 | inactive | inactive | 2 (≈ 4.5 µM) | inactive | 2 (≈ 4.5 µM) | inactive | 2 (≈ 4.5 µM) | 4 (≈ 9 µM) | 4 (≈ 9 µM) | > 64 | 4 (≈ 9 µM) | 4 (≈ 9 µM) | 2 (≈ 4.5 µM) | inactive | MIC [21]: 2 µg/mL (≈ 4.5 µM); growth inhibition (GI) [22]: inactive; MIC [23]: 4 µg/mL (≈ 9 µM); CC50 [24]: > 100 µg/mL
2 | O=C(CN1C(=O)c2cccc3cccc(c23)C1=O)N1CCN(C(=S)NC2CCCCC2)CC1 | inactive | 0.25 (≈ 0.538 µM) | 0.125 (≈ 0.269 µM) | 0.125 (≈ 0.269 µM) | 0.5 (≈ 1.08 µM) | > 400 | inactive | inactive | 0.25 (≈ 0.538 µM) | inactive | 0.25 (≈ 0.538 µM) | inactive | 0.25 (≈ 0.538 µM) | 0.25 (≈ 0.538 µM) | 0.25 (≈ 0.538 µM) | > 64 | 0.25 (≈ 0.538 µM) | 0.125 (≈ 0.269 µM) | 0.25 (≈ 0.538 µM) | inactive | MIC [21]: 0.25 µg/mL (≈ 0.538 µM); growth inhibition (GI) [22]: inactive; MIC [23]: 0.125 µg/mL (≈ 0.269 µM); CC50 [24]: > 100 µg/mL
3 | O=C(CN1C(=O)c2cccc3cccc(c23)C1=O)NC1CCN(C(=S)NC2CCCCCC2)CC1 | inactive | 0.5 (≈ 1.01 µM) | 1 (≈ 2.03 µM) | 1 (≈ 2.03 µM) | 0.5 (≈ 1.01 µM) | > 200 | inactive | inactive | 0.5 (≈ 1.01 µM) | inactive | 1 (≈ 2.03 µM) | inactive | 0.5 (≈ 1.01 µM) | 1 (≈ 2.03 µM) | 1 (≈ 2.03 µM) | > 64 | 1 (≈ 2.03 µM) | 0.5 (≈ 1.01 µM) | 1 (≈ 2.03 µM) | inactive | MIC [21]: 0.5 µg/mL (≈ 1.01 µM); growth inhibition (GI) [22]: inactive; MIC [23]: 1 µg/mL (≈ 2.03 µM); CC50 [24]: > 100 µg/mL
4 | O=C(CCN1C(=O)c2cccc3cccc(c23)C1=O)N1CCN(C(=S)NC2CCCCC2)CC1 | inactive | 2 (≈ 4.18 µM) | 2 (≈ 4.18 µM) | 1 (≈ 2.09 µM) | 4 (≈ 8.36 µM) | > 50 | inactive | inactive | 1 (≈ 2.09 µM) | inactive | 1 (≈ 2.09 µM) | inactive | 4 (≈ 8.36 µM) | 2 (≈ 4.18 µM) | 2 (≈ 4.18 µM) | > 64 | 2 (≈ 4.18 µM) | 1 (≈ 2.09 µM) | 1 (≈ 2.09 µM) | inactive | MIC [21]: 2 µg/mL (≈ 4.18 µM); growth inhibition (GI) [22]: inactive; MIC [23]: 2 µg/mL (≈ 4.18 µM); CC50 [24]: > 50 µg/mL

From ChEMBL document CHEMBL5385966, “Synthesis and biological evaluation of new naphthalimide-thiourea derivatives as potent antimicrobial agents active against multidrug-resistant Staphylococcus aureus and Mycobacterium tuberculosis” (RSC Med Chem, 2024)
